Measured values: ChEMBL document CHEMBL4673243, “Discovery of 9-Cyclopropylethynyl-2-((S)-1-[1,4]dioxan-2-ylmethoxy)-6,7-dihydropyrimido[6,1-a]isoquinolin-4-one (GLPG1205), a Unique GPR84 Negative Allosteric Modulator Undergoing Evaluation in a Phase II Clinical Trial” (J Med Chem, 2020)
In brackets after ≈: the same amount, converted by molar mass.

Columns and labels:
[1] = Plasma protein binding in mouse at 5 uM measured after 4 hrs by LC-MS/MS analysis
[2] = Plasma protein binding in rat at 5 uM measured after 4 hrs by LC-MS/MS analysis
[3] = Plasma protein binding in human at 5 uM measured after 4 hrs by LC-MS/MS analysis
[4] = in vitro; details: mouse, liver microsomes
[5] = in vitro; details: human, liver microsomes
[6] = in vitro; details: mouse, cryopreserved hepatocytes
[7] = in vitro; details: human, cryopreserved hepatocytes
[8] = in vitro; details: rat, liver microsomes
[9] = biological target: 3',5'-cyclic-AMP phosphodiesterase 4A (Homo sapiens, UniProt P27815); test: Inhibition of recombinant human PDE4A overexpressed in HEK293 cells assessed as reduction in cAMP hydrolysis by HTRF based immunoassay; assay type: cell-based
Chain of 3',5'-cyclic-AMP phosphodiesterase 4A (P27815 whole entry): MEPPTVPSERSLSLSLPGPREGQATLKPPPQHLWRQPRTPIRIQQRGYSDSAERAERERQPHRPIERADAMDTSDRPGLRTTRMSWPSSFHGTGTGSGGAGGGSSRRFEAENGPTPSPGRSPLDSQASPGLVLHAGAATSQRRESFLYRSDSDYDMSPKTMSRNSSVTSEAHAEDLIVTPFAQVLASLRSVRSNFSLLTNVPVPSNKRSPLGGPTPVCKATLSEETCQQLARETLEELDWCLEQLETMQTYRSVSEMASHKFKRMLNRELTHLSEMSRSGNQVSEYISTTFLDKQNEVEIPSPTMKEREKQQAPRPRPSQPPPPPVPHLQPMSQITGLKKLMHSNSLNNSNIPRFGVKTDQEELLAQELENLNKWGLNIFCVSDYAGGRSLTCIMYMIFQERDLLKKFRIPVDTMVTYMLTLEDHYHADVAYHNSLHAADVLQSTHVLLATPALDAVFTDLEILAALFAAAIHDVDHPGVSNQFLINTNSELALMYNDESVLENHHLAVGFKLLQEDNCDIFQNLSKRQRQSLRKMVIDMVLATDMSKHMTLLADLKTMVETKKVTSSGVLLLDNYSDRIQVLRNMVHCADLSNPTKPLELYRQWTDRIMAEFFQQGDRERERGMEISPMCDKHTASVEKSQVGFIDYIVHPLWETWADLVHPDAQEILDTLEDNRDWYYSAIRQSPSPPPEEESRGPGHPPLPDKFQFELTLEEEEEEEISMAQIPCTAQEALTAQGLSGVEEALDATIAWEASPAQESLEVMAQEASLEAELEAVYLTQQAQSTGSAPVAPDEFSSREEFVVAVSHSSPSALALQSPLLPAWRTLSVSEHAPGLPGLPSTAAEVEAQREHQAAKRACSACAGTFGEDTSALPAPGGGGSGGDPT
Method in brief: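 Human PDE4A from lysate of HEK293 cells overexpressing the enzyme hydrolyses cAMP; remaining cAMP measured by HTRF competitive immunoassay (d2-labelled cAMP vs cryptate anti-cAMP antibody), signal inversely proportional to cAMP; IC50 determined.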

[10] = Inhibition of embelin-induced migration of human neutrophils preincubated for 30 mins followed by embelin addition and measured after 1 hr by ATPlite luminescence assay; details: Neutrophil
[11] = physchem; details: aqueous solution with 2% DMSO, pH 7.4
[12] = in vivo; details: male, Sprague-Dawley, rat, po, 5 mg/kg
[13] = in vivo; details: male, Sprague-Dawley, rat, po, 5 mg/kg; remark: listed apart in the source
[14] = in vivo; details: male, Sprague-Dawley, rat, po, 5 mg/kg; remark: listed apart in the source

Row | Compound | CLint scaled at 0.5 h, 1 µM [4] | IC50 ([9]; read-out: IC50) | solubility [11] | also measured
1 | COc1ccc2c(c1)CCn1c-2cc(OC[C@H]2COc3ncccc3O2)nc1=O | 360 mL/min/kg |  |  | fraction unbound at 4 h, 5 µM [1]: 0.087; fraction unbound at 4 h, 5 µM [2]: 0.021; fraction unbound at 4 h, 5 µM [3]: 0.027; CLint scaled at 0.5 h, 1 µM [5]: 35 mL/min/kg; CLint scaled at 1 µM [6]: 182 mL/min/kg; CLint scaled at 1 µM [7]: 13.3 mL/min/kg; CLint scaled at 0.5 h, 1 µM [8]: 152 mL/min/kg
2 | COc1cc2c(cc1OC)-c1cc(OCCOc3ccccc3)nc(=O)n1CC2 |  | 2110 nM | 26 µg/mL (≈ 65.9 µM) | IC50 [10]: 128 nM
3 | COc1ccc2c(c1)CCn1c-2cc(OCc2ncccc2F)nc1=O | 487 mL/min/kg | > 10000 nM |  | 
4 | COc1ccc2c(c1)CCn1c-2cc(OCCOc2ccccc2)nc1=O |  | > 10000 nM |  | 
5 | COc1cc2c(cc1OC)-c1cc(OCC3CCCO3)nc(=O)n1CC2 (stereo unspecified) | 175 mL/min/kg | 2170 nM | 72 µg/mL (≈ 201 µM) | 
6 | COc1cc2c(cc1OC)-c1cc(OCc3ncccc3F)nc(=O)n1CC2 |  | 1090 nM |  | 
7 | COc1cc2c(cc1OC)-c1cc(OCCOc3ccccn3)nc(=O)n1CC2 |  | 586 nM | 18 µg/mL (≈ 45.5 µM) | 
8 | COc1ccc2c(c1)-c1cc(OCc3ccccc3F)nc(=O)n1CC2 | 1970 mL/min/kg | > 10000 nM |  | 
9 | COc1ccc2c(c1)CCn1c-2cc(OCc2ccccc2F)nc1=O | 1490 mL/min/kg | > 10000 nM |  | 
10 | O=c1nc(OCc2ccccc2F)cc2n1CCc1ccccc1-2 |  | > 10000 nM |  | 
11 | COc1cc2c(cc1OC)-c1cc(OCc3ccccc3F)nc(=O)n1CC2 | 670 mL/min/kg | 372 nM | 26 µg/mL (≈ 68 µM) | 
12 | O=c1nc(OCC2COCCO2)cc2n1CCc1cc(C#CC3CC3)ccc1-2 (racemic) | 162 mL/min/kg |  |  | IC50 ([9]; hek293): Not Active; IC50 [10]: 17 nM; Tmax [12]: 1.7 h; AUC(0-inf) at 24 h [13]: 10200 ng·h/mL; Cmax at 1.7 h [14]: 2420 ng/mL; CLint scaled at 0.5 h, 1 µM [5]: 36.7 mL/min/kg; CLint scaled at 0.5 h, 1 µM [8]: 23.3 mL/min/kg
